Assay outcomes deposited in PubChem by Sanford-Burnham Center for Chemical Genomics.
CHOP UPR activ: apoptotic UPR (CHOP) activation | CHO-CHOP luciferase reporter, luminescence; percent of tunicamycin response over DMSO baseline | activation, % at 10 µM | 330,000 tested, 0.34% active | AID 449763;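 active means at 10 µM dose, activation of 40% or more, normalized to positive control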;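 further: 100% = tunicamycin at 10 µg/mL and 0% = DMSO alone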
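Assay system: CHO-CHOP cells, stable luciferase reporter of PERK-eIF2a-CHOP signalling / Buffer or medium: F12 plus 10% serum / Compound dosing: one dose, 10 µM in 0.5% DMSO / Times: 6 h compound treatment, 37 °C / Technique: luciferase luminescence / Read-out: % reporter activation, DMSO baseline versus tunicamycin full activation / Benchmarks: tunicamycin and DMSO controls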
UBC13 inh: blocks human UBC13 polyubiquitin chain formation; inhibition, % at 20 µM; P61088; 330,000 tested, 0.47% active; TR-FRET; in the data active means inhibition above about 45%, passing the limit was not always enough
Apaf1 inhib: human Apaf-1 inhibition; O14727; reconstituted apoptosome caspase-3 activity, DEVD-Rh110 fluorescence; inhibition, % at 20 µM; 330,000 tested, 0.71% active; active means inhibition of at least 40% at 20 µM;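 further: plate controls were DMSO wells for no effect and DEVD-CHO caspase inhibitor wells for full effect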
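Assay system – apoptosome proteins · Medium – Hepes buffer, pH 7.5 · Also added – cytochrome c with DEVD-Rh110 · Timing – 30 min compound preincubation, 50 min activation, room temperature · Detection – Rh110 fluorescence, excitation 480 nm, emission 540 nm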
XBP1 UPR activ: activators of adaptive arm of unfolded protein response (XBP1) | CHO-XBP1 luciferase reporter, IRE1-XBP1 UPR activation, luminescence; percent of tunicamycin response, DMSO as zero | activation, % at 20 µM | 330,000 tested, 0.33% active;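 active means versus positive control, 20 µM dose yields 30% or more activation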;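 further: 100% = tunicamycin at 10 µg/mL and 0% = DMSO only wells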
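Assay system: CHO-XBP1 luciferase reporter cells; Schedule: 6 h treatment, 37 °C; Detection: glow luminescence from Steady-Glo reagent; Benchmarks: high control tunicamycin 10 µg/mL final, low control DMSO vehicle only.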
Mdm2 MdmX PPI: disrupts the human Mdm2-MdmX interaction. inhibition, % at 8 µM. AID 485346. 330,000 tested, 3% active. SaOS-2 split-luciferase Mdm2/MdmX complementation, luminescence. O15151+Q00987;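 active means inhibition of at least 50% at 8 µM in the primary screen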
Mdm2-MdmX conf: confirmation of human Mdm2/MdmX interaction inhibitors; shares compounds with Mdm2 MdmX PPI; inhibition, % at 8 µM; Mdm2-MdmX binding, luminescent assay; 10,000 tested, 55% active; AID 489028; in the data active means inhibition above about 40%
Full FLuc ctr: inhibits full-length luciferase, flagging false Mdm2/MdmX hits. SaOS-2 full-length luciferase counterscreen, luminescence. inhibition, % at 8 µM. 6,200 tested, 77% active. shares compounds with Mdm2 MdmX PPI. AID 504607;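 active means mean inhibition at 8 µM reaching about 37%, which flags the compound as non-specific, limit read from the data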;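 further: p53-null SaOS-2 cells with luciferase driven by a doxycycline-inducible promoter; compound on cells about two nights before reading with doxycycline added after day one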
An asterisk follows results filed as active; nt = no result shown. An excerpt weighted towards active compounds, which were near 4.1% of everything screened.

SMILES	CHOP UPR activ	UBC13 inh	Apaf1 inhib	XBP1 UPR activ	Mdm2 MdmX PPI	Mdm2-MdmX conf	Full FLuc ctr
O=C(CCN1CCN(Cc2ccccc2)CC1)NNC(=O)Nc1cccc([N+](=O)[O-])c1	0	-4	7	-8	13	nt	nt
CCOC(=O)c1sc2nc(C)nc(NCc3ccccc3)c2c1C	1	6	14	7	52*	26	113*
Cc1ccc(CNC(=O)c2cccc(S(C)(=O)=O)c2)cc1	-2	4	0	1	2	nt	nt
COc1ccc(/C=C/C(=O)c2cc(F)ccc2OC(=O)c2ccccc2C)cc1OC	-1	-5	5	17	61*	66*	117*
O=C(N/N=C/c1ccc([N+](=O)[O-])o1)c1cc(-c2ccc(-c3ccccc3)cc2)nc2ccccc12	11	-8	20	21	64*	57*	84*
Cc1ccc(CN2CC(C(=O)Nc3ncc(C)s3)CC2=O)cc1 (configuration not stated)	1	-4	3	-1	61*	59*	66*
COC(=O)[C@@]1(Cc2ccccc2)[C@H]2C(=O)N(Cc3ccccc3)C(=O)[C@H]2[C@H]2CN=C(SCC(=O)c3ccccc3)N21	4	nt	17	3	54*	55*	50*
CN(C)CCCN(C(=O)c1ccco1)c1nc2ccc(Br)cc2s1	1	8	-10	-2	26	nt	nt
O=C(CCl)N(c1ccc(Cl)cc1)c1c[nH]c2ccccc12	-10	1	24	-7	69*	100*	52*
O=C(CCS(=O)(=O)c1ccccc1)Nc1nc(-c2cccs2)cs1	1	-3	7	2	97*	47*	51*
C/C(=N/NC(=O)CN1CCN(Cc2ccccc2)CC1)c1ccc([N+](=O)[O-])cc1	2	-1	-17	-2	21	nt	nt
CCOC(=O)C1(Cc2ccccc2C)CCCN(C(=O)c2ccoc2)C1 (configuration not stated)	1	-4	2	4	-9	nt	nt
COc1ccc(C(=O)Nn2c(SCC(=O)c3ccccc3)nc3ccccc3c2=O)cc1	-3	83*	14	-4	54*	52*	127*
COc1ccc(-c2cc(C(=O)Nc3cccc(S(=O)(=O)NCc4ccco4)c3)c3ccccc3n2)cc1OC	2	16	-12	0	54*	66*	64*
O=C(CCc1nnc(CCc2ccccc2)o1)NC(c1cccnc1)C(F)(F)F (configuration not stated)	1	10	-18	1	-14	nt	nt
Cc1nc([N+](=O)[O-])c(SCC(N)=O)n1Cc1ccccc1	1	-9	-6	0	-6	nt	nt
CCC1CCc2c(c3ccccc3[nH]c2=O)O1 (configuration not stated)	-3	3	5	2	20	nt	nt
CCOC(=O)CN1C(=O)N[C@@H](CCc2ccccc2)[C@H](C(C)=O)[C@H]1C	-1	-4	7	2	-20	nt	nt
CCN(C[C@H]1N[C@@](Cc2ccccc2)(C(=O)OC)[C@H]2C(=O)N(Cc3ccccc3)C(=O)[C@@H]12)C(=O)Nc1ccc(C)cc1	5	-17	25	0	54*	51*	74*
O=C1/C(=C/c2ccc(O)cc2)SC(=S)N1Cc1cccnc1	1	-42	-13	9	17	nt	nt
O/N=C/c1cccnc1Sc1ccccc1	0	-3	-6	0	0	nt	nt
O=C(Cn1c2ccccc2c(=O)c2ccccc21)N/N=C/c1cc([N+](=O)[O-])ccc1N1CCCCCC1	1	-12	12	-1	97*	13	nt
COc1cc(SC)ccc1C(=O)Nc1ccc(C)cc1	5	14	20	2	-204	nt	nt
N/C(=N\N=C/c1ccc(F)cc1)N/N=C\c1ccc(F)cc1	0	12	28	18	60*	4	nt
Cc1ccc(NC(=O)Cn2nnc(C(=O)NCc3cccs3)c2N)c(C)c1	2	-6	-3	0	69*	23	nt
CCC(=O)/C=C1/Sc2ccc(OC)cc2N1CCO	2	6	-4	-1	-4	nt	nt
